From ChEMBL document CHEMBL4673214, “Synthesis and antibacterial bioactivities of cationic deacetyl linezolid amphiphiles” (Eur J Med Chem, 2018) come the findings set out here.

Type in all cases: functional
For experiment [1], the system named is Staphylococcus aureus. Nature of the experiment: Antibiofilm activity against 24 hrs preformed biofilm of Staphylococcus aureus ATCC 29213 assessed as biofilm viability at 16 ug/ml incubated for 24 hrs by crystal violet staining analysis (reference value: 18.9 1og10CFU). As to conditions: dose 16 µg/ml.
For experiment [2], the system named is Staphylococcus aureus. Nature of the experiment: Antibacterial activity against Staphylococcus aureus ATCC 29213 assessed as reduction in bacterial growth compound preincubated with 50% sheep plasma for 6 hrs followed by incubation for 20 to 24 hrs by agar plate method. The settings on record: time 20-24 hrs. The procedure, abridged: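 Sheep plasma came from centrifuged defibrinated blood. Compound at 512 µg/mL in 50% water/50% plasma was preincubated at 37 °C for 0, 3 or 6 h, then serially diluted (256 to 4 µg/mL). Dilutions were mixed 1:3 with S. aureus suspension (10^5 CFU/mL) and incubated 20-24 h at 37 °C. MBC was taken as no colonies after 20 µL was plated on agar.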

Experiment [3] relates to Staphylococcus aureus. Nature of the experiment: Antibiofilm activity against 24 hrs preformed biofilm of Staphylococcus aureus ATCC 29213 assessed as biofilm viability at 128 ug/ml incubated for 24 hrs by crystal violet staining analysis (reference value: 18.9 1og10CFU). As to conditions: dose 128 µg/ml.
The test system of experiment [4] is Staphylococcus aureus. Kind of experiment: Antibacterial activity against Staphylococcus aureus ATCC 29213 assessed as reduction in bacterial measured after 20 passages by CLSI-based broth microdilution method. The procedure, abridged: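 Serial passaging: after each 24 h MIC assay, cells grown at 1/2 MIC were transferred and the MIC assayed again, for 20 passages. Done with S. aureus, E. coli and MRSA. MIC plotted against days of passage. Experiment repeated twice.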
Background: Broth dilution looks for growth in wells or tubes with falling amounts of substance.

For orientation: MBC means the lowest tested concentration that kills the bacteria rather than only halting them. What is called MIC is the smallest concentration in the dilution series that meets the test's criterion for growth inhibition. For `CCCCCCCCCCCN(C[C@H]1CN(c2ccc(N3CCOCC3)c(F)c2)C(=O)O1)C(=O)[C@@H](N)CCCCN.Cl.Cl`, the results for the Activity with Staphylococcus aureus [1] and with Staphylococcus aureus [3] were 8.7 log10CFU and 4.7 log10CFU, respectively. Further, the MBC with Staphylococcus aureus [2] came out at 64 µg/mL. For the same molecule, in the experiment on Staphylococcus aureus [4], the MIC was determined as 2 µg/mL.
